Data: ChEMBL document CHEMBL1135580, “6,7-Dihydro-2-benzothiophen-4(5H)-ones: a novel class of GABA-A alpha5 receptor inverse agonists” (J Med Chem, 2002)

Tests used:
[1] = target: T1, GABA-A receptor; alpha-3/beta-3/gamma-2 (Homo sapiens, UniProt P18507+P28472+P34903); assay: Displacement of [3H]- Ro 15-1788 binding from human GABA-A receptor alpha-3-beta-3-gamma-2 subunits; assay type: protein-complex assay
T1 sequence (P18507 whole entry): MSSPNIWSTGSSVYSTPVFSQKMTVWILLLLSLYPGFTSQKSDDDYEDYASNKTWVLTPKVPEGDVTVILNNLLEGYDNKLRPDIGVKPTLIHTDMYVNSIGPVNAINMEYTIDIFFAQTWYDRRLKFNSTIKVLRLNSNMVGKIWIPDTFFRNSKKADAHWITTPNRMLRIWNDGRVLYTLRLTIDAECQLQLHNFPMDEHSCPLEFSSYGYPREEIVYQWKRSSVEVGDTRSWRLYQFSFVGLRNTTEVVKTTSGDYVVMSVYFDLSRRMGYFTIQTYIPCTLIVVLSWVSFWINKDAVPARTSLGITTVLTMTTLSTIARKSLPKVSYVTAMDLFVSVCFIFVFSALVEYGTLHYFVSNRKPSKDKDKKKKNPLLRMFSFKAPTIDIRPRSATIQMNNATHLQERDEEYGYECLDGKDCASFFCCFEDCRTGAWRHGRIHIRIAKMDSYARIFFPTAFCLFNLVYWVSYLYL
T1 sequence (P28472 whole entry): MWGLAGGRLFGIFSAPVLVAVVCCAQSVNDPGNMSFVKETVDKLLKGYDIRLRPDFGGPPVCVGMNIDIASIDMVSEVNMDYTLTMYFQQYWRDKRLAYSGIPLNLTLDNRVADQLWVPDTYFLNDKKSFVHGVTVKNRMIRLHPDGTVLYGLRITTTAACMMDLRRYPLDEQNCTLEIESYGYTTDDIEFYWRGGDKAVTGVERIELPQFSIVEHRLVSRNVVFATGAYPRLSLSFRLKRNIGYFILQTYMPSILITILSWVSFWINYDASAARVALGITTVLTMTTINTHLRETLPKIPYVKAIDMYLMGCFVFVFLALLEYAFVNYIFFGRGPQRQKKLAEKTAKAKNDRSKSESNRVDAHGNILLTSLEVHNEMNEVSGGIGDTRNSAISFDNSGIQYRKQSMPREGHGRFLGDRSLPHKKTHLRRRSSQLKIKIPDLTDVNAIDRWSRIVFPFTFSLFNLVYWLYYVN
T1 sequence (P34903 whole entry): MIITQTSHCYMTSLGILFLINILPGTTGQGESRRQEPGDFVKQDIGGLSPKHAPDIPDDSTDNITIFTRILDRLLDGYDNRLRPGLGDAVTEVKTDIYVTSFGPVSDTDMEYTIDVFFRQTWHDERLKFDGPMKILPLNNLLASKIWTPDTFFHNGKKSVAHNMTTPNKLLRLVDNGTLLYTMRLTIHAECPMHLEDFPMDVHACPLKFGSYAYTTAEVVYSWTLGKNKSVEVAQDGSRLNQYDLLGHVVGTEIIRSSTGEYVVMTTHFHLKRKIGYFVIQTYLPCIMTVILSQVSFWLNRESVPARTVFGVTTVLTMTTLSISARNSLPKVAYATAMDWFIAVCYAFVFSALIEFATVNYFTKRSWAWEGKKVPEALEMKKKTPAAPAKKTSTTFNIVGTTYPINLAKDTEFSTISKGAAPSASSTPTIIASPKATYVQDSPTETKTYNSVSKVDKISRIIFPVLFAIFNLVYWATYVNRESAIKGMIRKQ
In short: (§1)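 Radioligand displacement of [³H]Ro15-1788 from recombinant human GABA-A receptor subtypes. Ki values are the geometric mean ± SEM of three independent determinations.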

[2] = target: T2, Gamma-aminobutyric acid receptor subunit alpha-5 (Homo sapiens) (UniProt P31644); assay: Selectivity for GABA-A receptor alpha-5 subunit binding over alpha-1,2,3 when co-expressed with beta-3 and gamma-2
T2 sequence (whole entry): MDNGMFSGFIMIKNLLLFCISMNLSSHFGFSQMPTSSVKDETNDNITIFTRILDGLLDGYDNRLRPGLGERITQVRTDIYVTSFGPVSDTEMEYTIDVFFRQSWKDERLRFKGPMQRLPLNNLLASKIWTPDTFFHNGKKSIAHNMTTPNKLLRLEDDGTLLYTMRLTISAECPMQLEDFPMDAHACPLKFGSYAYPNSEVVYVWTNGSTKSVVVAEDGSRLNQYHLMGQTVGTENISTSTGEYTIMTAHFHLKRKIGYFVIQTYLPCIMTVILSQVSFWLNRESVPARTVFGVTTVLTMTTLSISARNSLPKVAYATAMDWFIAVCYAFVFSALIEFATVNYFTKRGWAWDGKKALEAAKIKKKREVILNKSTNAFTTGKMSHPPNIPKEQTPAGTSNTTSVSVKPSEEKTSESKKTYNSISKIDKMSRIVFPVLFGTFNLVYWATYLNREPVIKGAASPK
In short: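 Ratio of binding affinity for α5 over α1, α2 and α3. Each affinity comes from [³H]Ro15-1788 displacement at recombinant human receptors, with Ki as the geometric mean of three independent determinations.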

[3] = target: T3, GABA-A receptor; alpha-2/beta-3/gamma-2 (Homo sapiens, UniProt P18507+P28472+P47869); assay: Displacement of [3H]- Ro 15-1788 binding from human GABA-A receptor alpha-2-beta-3-gamma-2 subunits; assay type: protein-complex assay; in short: as §1
T3 sequence (P18507 whole entry): T1 sequence (P18507 whole entry)
T3 sequence (P28472 whole entry): T1 sequence (P28472 whole entry)
T3 sequence (P47869 whole entry): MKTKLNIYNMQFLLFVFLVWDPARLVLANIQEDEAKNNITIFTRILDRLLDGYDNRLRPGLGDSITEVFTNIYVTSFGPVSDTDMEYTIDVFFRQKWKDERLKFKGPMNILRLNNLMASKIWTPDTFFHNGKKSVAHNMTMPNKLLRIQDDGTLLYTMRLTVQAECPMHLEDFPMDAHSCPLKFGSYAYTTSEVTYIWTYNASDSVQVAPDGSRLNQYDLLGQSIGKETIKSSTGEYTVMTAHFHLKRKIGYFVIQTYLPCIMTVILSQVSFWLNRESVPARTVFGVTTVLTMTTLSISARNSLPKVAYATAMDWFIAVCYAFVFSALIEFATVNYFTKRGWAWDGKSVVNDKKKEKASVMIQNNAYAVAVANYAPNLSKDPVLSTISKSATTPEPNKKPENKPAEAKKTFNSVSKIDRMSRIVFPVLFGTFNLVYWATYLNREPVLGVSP

[4] = target: T4, GABA-A receptor; alpha-1/beta-3/gamma-2 (Homo sapiens, UniProt P14867+P18507+P28472); assay: Displacement of [3H]- Ro 15-1788 binding from human GABA-A receptor alpha-1-beta-3-gamma-2 subunits; assay type: protein-complex assay; in short: as §1
T4 sequence (P14867 whole entry): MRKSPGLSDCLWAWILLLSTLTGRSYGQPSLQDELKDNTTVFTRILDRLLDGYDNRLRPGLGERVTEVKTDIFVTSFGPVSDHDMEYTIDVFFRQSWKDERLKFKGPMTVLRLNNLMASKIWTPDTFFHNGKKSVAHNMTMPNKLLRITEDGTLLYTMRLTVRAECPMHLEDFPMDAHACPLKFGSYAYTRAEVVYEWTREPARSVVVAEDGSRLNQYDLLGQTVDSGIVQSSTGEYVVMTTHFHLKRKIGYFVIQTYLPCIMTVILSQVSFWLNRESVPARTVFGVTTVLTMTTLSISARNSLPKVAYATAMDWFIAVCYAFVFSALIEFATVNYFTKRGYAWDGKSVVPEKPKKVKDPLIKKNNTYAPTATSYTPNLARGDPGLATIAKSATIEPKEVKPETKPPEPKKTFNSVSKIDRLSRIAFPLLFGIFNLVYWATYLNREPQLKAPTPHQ
T4 sequence (P18507 whole entry): T1 sequence (P18507 whole entry)
T4 sequence (P28472 whole entry): T1 sequence (P28472 whole entry)

[5] = target: T5, GABA-A receptor; alpha-5/beta-3/gamma-2 (Homo sapiens) (UniProt P18507+P28472+P31644); assay: Percentage modulation of GABA EC20 against human GABA-A receptor alpha-5-beta-3-gamma-2 subunits expressed in Xenopus laevis oocytes; assay type: cell-based; details: Oocyte
[6] = target: T6, GABA-A receptor; alpha-5/beta-3/gamma-2 (Homo sapiens, UniProt P18507+P28472+P31644); assay: Displacement of [3H]- Ro 15-1788 binding from human GABA-A receptor alpha-5-beta-3-gamma-2 subunits; assay type: protein-complex assay; in short: as §1
T6 sequence (P18507 whole entry): T1 sequence (P18507 whole entry)
T6 sequence (P28472 whole entry): T1 sequence (P28472 whole entry)
T6 sequence (P31644 whole entry): T2 sequence (whole entry)

[7] = target: GABA-A receptor; alpha-1/beta-3/gamma-2 (Homo sapiens) (UniProt P14867+P18507+P28472); assay: Maximum modulation relative to GABA EC20 against human GABA-A receptor alpha-1-beta-3-gamma-2 subunits expressed in mammalian fibroblast L(tk-) cells; assay type: cell-based
In short: (§2)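 Whole-cell patch-clamp recording from mammalian fibroblast L(tk-) cells stably expressing GABA-A αxβ3γ2 (x = 1, 2, 3 or 5). Compound modulation of a submaximal (EC20) GABA current was recorded. Maximum modulation came from individually fitted concentration-response curves, at least five per value, given as mean ± SEM.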

[8] = target: GABA-A receptor; alpha-2/beta-3/gamma-2 (Homo sapiens) (UniProt P18507+P28472+P47869); assay: Maximum modulation relative to GABA EC20 against human GABA-A receptor alpha-2-beta-3-gamma-2 subunits expressed in mammalian fibroblast L(tk-) cells; assay type: cell-based; in short: as §2
[9] = target: T5, GABA-A receptor; alpha-5/beta-3/gamma-2 (Homo sapiens); assay: Maximum modulation relative to GABA EC20 against human GABA-A receptor alpha-5-beta-3-gamma-2 subunits expressed in mammalian fibroblast L(tk-) cells; assay type: cell-based; in short: as §2
[10] = target: GABA-A receptor; alpha-3/beta-3/gamma-2 (Homo sapiens) (UniProt P18507+P28472+P34903); assay: Maximum modulation relative to GABA EC20 against human GABA-A receptor alpha-3-beta-3-gamma-2 subunits expressed in mammalian fibroblast L(tk-) cells; assay type: cell-based; in short: as §2

SMILES | Ki [1] [nM] | Selectivity [2] | Ki [3] [nM] | Ki [4] [nM] | Efficacy [5] [%] | Ki [6] [nM] | Efficacy [7] [%] | Efficacy [8] [%] | Efficacy [9] [%] | Efficacy [10] [%]
CC1(C)CC(=O)c2c(SSc3nccs3)sc(-c3cc[nH]n3)c2C1 | 48 | 3 | 19 | 4.3 | -7 | 1.4 |  |  |  | 
CSc1sc(-c2cc[nH]n2)c2c1C(=O)CC(C)(C)C2 | 21 | 13 | 56 | 66 | -3 | 5.2 |  |  |  | 
CC(C)Sc1sc(-c2cc[nH]n2)c2c1C(=O)CC(C)(C)C2 | 7 | 6 | 12 | 5 |  | 2 |  |  |  | 
CCSc1sc(-c2cc[nH]n2)c2c1C(=O)CC(C)(C)C2 | 16 | 10 | 16 | 12 |  | 1.6 |  |  |  | 
CSc1sc(-c2ccncc2)c2c1C(=O)CC(C)(C)C2 | 35 | 19 | 43 | 172 | -20 | 9.1 |  |  |  | 
CCc1c(C(=O)OC)ncc2[nH]c3cc(OC)c(OC)cc3c12 | 7.5 | 3 | 13 | 10 | -34 | 2.2 | -71 | -53 | -57 | -62
CC1(C)CC(=O)c2c(SCCO)sc(-c3cc[nH]n3)c2C1 | 24 | 11 | 21 | 31 |  | 2.9 |  |  |  | 
CC1(C)CC(=O)c2c(SCCO)sc(-c3ccccn3)c2C1 | 10 | 20 | 5.2 | 3.6 | -39 | 0.5 |  |  |  | 
CC1(C)CC(=O)c2c(SCCO)sc(-c3nccs3)c2C1 | 20 | 13 | 16 | 20 | -38 | 1.6 | -21 | -1 | -51 | -3
CSc1sc(-c2cccnc2)c2c1C(=O)CC(C)(C)C2 | 33 | 28 | 31 | 165 | -40 | 5.8 |  |  |  | 
CSc1sc(-c2ccccn2)c2c1C(=O)CC(C)(C)C2 | 25 | 26 | 26 | 45 | -31 | 1.7 |  |  |  | 
CSc1sc(-c2nccs2)c2c1C(=O)CC(C)(C)C2 | 47 | 28 | 44 | 61 | -24 | 2.2 |  |  |  | 
